Measured values taken from ChEMBL document CHEMBL2040730, “Synthesis of berbamine acetyl glycosides and evaluation of antitumor activity” (Eur J Med Chem, 2012).

How the values were obtained:
Type in all cases: functional, cell-based
A549 = test: Cytotoxicity against human A549 cells after 2 days by MTT assay
Outline: (§1)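 Cells were seeded at 5 × 10³ per well and exposed to eight compound concentrations (50, 25, 12.5, 6.25, 3.13, 1.56, 0.78, 0.39), with positive and blank controls. Incubation was 2 days at 37 °C and 5% CO₂. MTT (5 mg/mL stock) was then added for 4 h. After the supernatant was removed, formazan was dissolved in DMSO for 20 min at room temperature. OD was read at 570 nm, and viability was expressed as % of compound-free medium controls.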

L1210 = test: Cytotoxicity against mouse L1210 cells after 2 days by MTT assay; outline: as §1
K562 = test: Cytotoxicity against human K562 cells after 2 days by MTT assay; outline: as §1

SMILES | IC50 (A549; a549) | IC50 (L1210; l1210) | IC50 (K562; k562) | IC50 (A549; Homo sapiens, A549, 48 h) | IC50 (L1210; Mus musculus, L1210, 48 h) | IC50 (K562; Homo sapiens, K562, 48 h)
COc1cc2c3cc1Oc1c(OC)c(OC)cc4c1[C@@H](Cc1ccc(O[C@@H]5O[C@H](COC(C)=O)[C@@H](O[C@@H]6O[C@H](COC(C)=O)[C@@H](OC(C)=O)[C@H](OC(C)=O)[C@H]6OC(C)=O)[C@H](OC(C)=O)[C@H]5OC(C)=O)c(c1)Oc1ccc(cc1)C[C@@H]3N(C)CC2)N(C)CC4 [listing 1 of 2 here] | ≥ 50000 nM | 1850 nM | ≥ 50000 nM |  |  | 
COc1cc2c3cc1Oc1c(OC)c(OC)cc4c1[C@@H](Cc1ccc(O[C@@H]5O[C@H](COC(C)=O)[C@@H](O[C@@H]6O[C@H](COC(C)=O)[C@@H](OC(C)=O)[C@H](OC(C)=O)[C@H]6OC(C)=O)[C@H](OC(C)=O)[C@H]5OC(C)=O)c(c1)Oc1ccc(cc1)C[C@@H]3N(C)CC2)N(C)CC4 [listing 2 of 2 here] |  | 300 nM | 2230 nM | 27800 nM |  | 
COc1cc2c3cc1Oc1c(OC)c(OC)cc4c1[C@@H](Cc1ccc(O[C@@H]5O[C@H](COC(C)=O)[C@H](OC(C)=O)[C@H](OC(C)=O)[C@H]5OC(C)=O)c(c1)Oc1ccc(cc1)C[C@@H]3N(C)CC2)N(C)CC4 |  |  |  | 43000 nM | 2170 nM | 2030 nM
COc1cc2c3cc1Oc1c(OC)c(OC)cc4c1[C@@H](Cc1ccc(O[C@@H]5O[C@H](COC(C)=O)[C@@H](OC(C)=O)[C@H](OC(C)=O)[C@H]5OC(C)=O)c(c1)Oc1ccc(cc1)C[C@@H]3N(C)CC2)N(C)CC4 |  |  |  | 29500 nM | 570 nM | 1960 nM
COc1cc2c3cc1Oc1c(OC)c(OC)cc4c1[C@@H](Cc1ccc(O[C@@H]5OC[C@@H](OC(C)=O)[C@H](OC(C)=O)[C@H]5OC(C)=O)c(c1)Oc1ccc(cc1)C[C@@H]3N(C)CC2)N(C)CC4 |  |  |  | ≥ 50000 nM | 1270 nM | 1550 nM
COc1cc2c3cc1Oc1c(OC)c(OC)cc4c1[C@@H](Cc1ccc(O[C@H]5O[C@@H](COC(C)=O)[C@H](OC(C)=O)[C@@H](OC(C)=O)[C@@H]5OC(C)=O)c(c1)Oc1ccc(cc1)C[C@@H]3N(C)CC2)N(C)CC4 |  |  |  | ≥ 50000 nM | 2740 nM | ≥ 50000 nM
COc1cc2c3cc1Oc1c(OC)c(OC)cc4c1[C@@H](Cc1ccc(O[C@@H]5O[C@H](CO)[C@@H](O[C@@H]6O[C@H](CO)[C@@H](O)[C@H](O)[C@H]6O)[C@H](O)[C@H]5O)c(c1)Oc1ccc(cc1)C[C@@H]3N(C)CC2)N(C)CC4 |  |  |  | ≥ 50000 nM | 10600 nM | ≥ 50000 nM
COc1cc2c3cc1Oc1c(OC)c(OC)cc4c1[C@@H](Cc1ccc(O)c(c1)Oc1ccc(cc1)C[C@@H]3N(C)CC2)N(C)CC4 |  |  |  | 39700 nM | 2730 nM | 4000 nM
COc1cc2c3cc1Oc1c(OC)c(OC)cc4c1[C@@H](Cc1ccc(O[C@@H]5O[C@H](COC(C)=O)[C@@H](O[C@@H]6O[C@H](COC(C)=O)[C@H](OC(C)=O)[C@H](OC(C)=O)[C@H]6OC(C)=O)[C@H](OC(C)=O)[C@H]5OC(C)=O)c(c1)Oc1ccc(cc1)C[C@@H]3N(C)CC2)N(C)CC4 |  |  |  | ≥ 50000 nM | 2030 nM | 3560 nM
